Tests used:
hOGG1 [1] = molecular target: T1, hOGG1 (Homo sapiens, UniProt O15527); test: OGG1 inhibitor assay with fluorogenic OGR1 probe; format: biochemical
[2] = molecular target: Recombinant His-tagged OGG1 (Homo sapiens, UniProt O15527); test: Surface plasmon resonance; format: binding; settings: Biacore 8K, 1:3 dilution series, highest concentration 4 μM
hOGG1 [3] = molecular target: T1, hOGG1; test: Michaelis–Menten kinetics of hOGG1 with OGR1 probe; format: biochemical
In short: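 Recombinant hOGG1 (100 nM) was preincubated 15 min at 37 °C in NEBuffer 4 (pH 7.9) with BSA, without or with test compound (200 nM or 2 μM). OGR1 fluorogenic substrate was added at 0.8–10 μM and fluorescence read at 460 nm (excitation 355 nm). Initial rates over 10 min gave Michaelis–Menten curves and Lineweaver–Burk plots, yielding Km and Vmax; kcat = Vmax/[enzyme].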

[4] = molecular target: MTH1 (human MutT Homolog 1) (Homo sapiens, UniProt P36639); test: Enzyme selectivity screen, MTH1; format: biochemical; settings: 20 μM
[5] = system: dUTPase (deoxyuridine 5′-triphosphate nucleotidohydrolase); test: Enzyme selectivity screen, dUTPase; format: biochemical; settings: 20 μM
[6] = molecular target: NUDT16 (nucleoside diphosphate-linked moiety X-type motif 16) (Homo sapiens, UniProt Q96DE0); test: Enzyme selectivity screen, NUDT16; format: biochemical; settings: 20 μM
Chain of NUDT16 (nucleoside diphosphate-linked moiety X-type motif 16) (Q96DE0 whole entry, species assumed): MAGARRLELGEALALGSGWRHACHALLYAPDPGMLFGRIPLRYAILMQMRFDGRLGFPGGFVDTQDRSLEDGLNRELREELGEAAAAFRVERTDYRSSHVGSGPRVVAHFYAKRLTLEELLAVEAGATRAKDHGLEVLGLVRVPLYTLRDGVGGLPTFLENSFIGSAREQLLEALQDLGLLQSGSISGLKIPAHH

[7] = molecular target: T2, hABH2 (human AlkB Homolog 2) (Homo sapiens, UniProt Q6NS38); test: Enzyme selectivity screen, hABH2; format: biochemical; settings: 20 μM
T2 sequence (Q6NS38 1-261): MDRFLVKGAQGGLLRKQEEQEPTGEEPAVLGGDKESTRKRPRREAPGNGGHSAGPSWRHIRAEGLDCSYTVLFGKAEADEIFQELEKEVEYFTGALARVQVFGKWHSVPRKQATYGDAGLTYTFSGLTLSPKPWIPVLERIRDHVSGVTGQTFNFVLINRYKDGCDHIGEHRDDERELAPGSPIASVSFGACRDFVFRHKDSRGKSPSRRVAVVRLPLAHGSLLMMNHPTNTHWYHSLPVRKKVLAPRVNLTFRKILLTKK

[8] = molecular target: T3, hABH3 (human AlkB Homolog 3) (Homo sapiens, UniProt Q96Q83); test: Enzyme selectivity screen, hABH3; format: biochemical; settings: 20 μM
T3 sequence (Q96Q83 1-286): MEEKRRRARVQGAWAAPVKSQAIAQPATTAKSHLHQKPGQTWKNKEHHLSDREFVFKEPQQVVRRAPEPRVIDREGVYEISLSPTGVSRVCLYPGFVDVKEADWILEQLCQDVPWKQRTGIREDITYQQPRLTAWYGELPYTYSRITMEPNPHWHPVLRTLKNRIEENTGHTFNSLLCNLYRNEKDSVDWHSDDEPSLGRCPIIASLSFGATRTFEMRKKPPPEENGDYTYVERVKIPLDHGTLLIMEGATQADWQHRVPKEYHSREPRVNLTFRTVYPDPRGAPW

[9] = molecular target: T4, SMUG1 (single-strand selective monofunctional uracil DNA glycosylase) (Homo sapiens, UniProt Q53HV7); test: Enzyme selectivity screen, SMUG1; format: biochemical; settings: 20 μM
T4 sequence (Q53HV7 1-270): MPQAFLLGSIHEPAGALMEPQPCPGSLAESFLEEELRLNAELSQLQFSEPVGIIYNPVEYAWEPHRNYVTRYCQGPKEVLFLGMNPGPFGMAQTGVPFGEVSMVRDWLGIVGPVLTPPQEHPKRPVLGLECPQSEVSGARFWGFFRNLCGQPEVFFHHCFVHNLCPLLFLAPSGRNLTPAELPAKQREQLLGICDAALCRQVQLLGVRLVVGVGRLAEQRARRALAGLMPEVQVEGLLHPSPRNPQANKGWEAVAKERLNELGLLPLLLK

HEK293T cells = test: Toxicity via MTT assay, HEK293T; format: cell-based, human
In short: (§1)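 HEK293T cells (1.6×10^4/well, pre-grown 30 h) or HeLa cells (1.2×10^4/well, pre-grown 16 h) were cultured in DMEM with 10% FBS. They were exposed 24 h at 37 °C to test compound at 10 nM–100 μM, with 5% DMSO at 100 μM and 1% DMSO otherwise; medium-only and DMSO-matched controls were included. MTT was added at 0.5 mg/mL final, followed by 20 h solubilisation and absorbance reading at 550 and 650 nm.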

HeLa cells = test: Toxicity via MTT assay, HeLa; format: cell-based, human
In short: as §1

Caco-2 (clone C2BBel) = test: CACO-2 permeability assay; format: in vitro ADME; settings: for Papp avg: average; for Papp R1: replicate R1
OGG1 in HeLa cells = OGG1 in HeLa cells (Homo sapiens, UniProt O15527); test: Detection of 8-OG; format: cell-based; settings: 0.5 μM, 24 h, LC/MS-MS
Chain of OGG1 in HeLa cells (O15527 whole entry): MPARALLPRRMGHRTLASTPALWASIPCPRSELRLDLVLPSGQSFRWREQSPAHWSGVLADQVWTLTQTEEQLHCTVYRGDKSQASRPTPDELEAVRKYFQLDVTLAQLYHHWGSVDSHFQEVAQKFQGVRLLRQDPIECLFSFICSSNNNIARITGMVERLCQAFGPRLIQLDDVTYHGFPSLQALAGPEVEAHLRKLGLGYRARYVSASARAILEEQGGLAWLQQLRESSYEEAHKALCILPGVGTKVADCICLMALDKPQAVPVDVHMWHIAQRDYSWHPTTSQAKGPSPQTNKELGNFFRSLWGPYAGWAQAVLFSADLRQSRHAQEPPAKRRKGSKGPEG
In short: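 HeLa cells were seeded at 2×10^6 per 10 cm dish in DMEM with 10% FBS and grown 12 h. They were then exposed 24 h at 37 °C to test compound at 5 or 0.5 μM, with compound-containing medium renewed every 6 h. Controls were untreated cells and H2O2 (0.5 mM) plus CrCl3 (0.3 mM). DNA (5 µg) was digested to nucleosides, and 8-oxodG was quantified by LC-MS/MS with 15N-labelled internal standards and normalised to dG.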

[10] = molecular target: OGG1 activity in HeLa cell lysates (Homo sapiens, UniProt O15527); test: Inhibition of OGG1 activity in HeLa cell lysate; format: biochemical; settings: 0.5 μM, measured at 20 h
Chain of OGG1 activity in HeLa cell lysates (O15527 whole entry): as above
In short: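 Cells were grown 48 h to confluence in DMEM with 10% FBS. Cytoplasmic fractions came from hypotonic swelling and needle lysis; nucleoplasmic fractions from 0.42 M NaCl extraction. The two were mixed 2:1. Each reaction held 100 ng/µL total protein, 2 µM pOGR1 fluorogenic probe, 10 mM MgCl2 and test compound at 0.5 μM, and ran […] at 37 °C. Fluorescence was read at 460 nm (excitation 355 nm).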

[11] = molecular target: OGG1 activity in MCF-7 cell lysates (Homo sapiens, UniProt O15527); test: Inhibition of OGG1 activity in MCF-7 cell lysate; format: biochemical; settings: MCF-7 lysate, 0.5 μM, measured at 20 h
Chain of OGG1 activity in MCF-7 cell lysates (O15527 whole entry): as above

T1 sequence (O15527 whole entry): as above
Chain of Recombinant His-tagged OGG1 (O15527 whole entry): as above

NC(=O)c1cccc(-c2ccc(S(=O)(=O)Nc3ccc4c(c3)N(C(=O)C3CC3)CCC4)cc2)c1 [Compound 41]
Enzyme activity, % of control at 2 μM (hOGG1 [1]; 2 μM compound, initial rate (first 12 min)): 4.8 % of control
IC50 (hOGG1 [1]; OGR1 assay, initial rates method): 59 nM
Enzyme activity, % of control at 200 μM (third column of Table 5) (hOGG1 [1]; head of Table 5 c4 prints 200 μM, initial rate (first 12 min)): 39 ±2.5 % of control
Kd (1:1 kinetic and steady-state models) [2]: consistent with IC50 of the biochemical assay
mode of inhibition (hOGG1 [3]; Lineweaver–Burk analysis, 200 nM and 2 μM): competitive inhibitor
kcat (hOGG1 [3]; with 200 nM 41): 0.040 s⁻¹
kcat (hOGG1 [3]; with 2 μM 41): 0.057 s⁻¹
activity against MTH1 [4]: low or negligible
activity against dUTPase [5]: low or negligible
activity against NUDT16 [6]: low or negligible
activity against hABH2 [7]: low or negligible
activity against hABH3 [8]: low or negligible
activity against SMUG1 [9]: low or negligible
toxicity at 10 μM (HEK293T cells; HEK293T (one of two human cell lines), 10 μM): no toxicity
cytotoxicity (MTT) (HEK293T cells; HEK293T, 10 nM to 10 μM, 24 h): little or no cytotoxicity
apparent toxicity (MTT) (HEK293T cells; HEK293T, 100 μM, 24 h): 30–50%
toxicity at 10 μM (HeLa cells; HeLa (one of two human cell lines), 10 μM): no toxicity
cytotoxicity (MTT) (HeLa cells; HeLa, 10 nM to 10 μM, 24 h): little or no cytotoxicity
apparent toxicity (MTT) (HeLa cells; HeLa, 100 μM, 24 h): 30–50%
recovery (Caco-2 (clone C2BBel); A-to-B): 65%
Papp avg (Caco-2 (clone C2BBel); A-to-B): 12.5 ×10⁻⁶ cm/s
Papp R1 (Caco-2 (clone C2BBel); A-to-B): 14.2 ×10⁻⁶ cm/s
recovery (Caco-2 (clone C2BBel); B-to-A): 79%
efflux ratio (Caco-2 (clone C2BBel); B-to-A / A-to-B): 6.2
Papp avg (Caco-2 (clone C2BBel); B-to-A): 77.4 ×10⁻⁶ cm/s
Papp R1 (Caco-2 (clone C2BBel); B-to-A): 63.5 ×10⁻⁶ cm/s
increase of 8-oxodG levels in DNA relative to mock-treated controls (OGG1 in HeLa cells): 25%
inhibition of probe signal [10]: 64%
inhibition of probe signal [11]: 95%

— publication PMC5823510 (Journal of the American Chemical Society, 2018)
